T cruzi repl: T. cruzi replication inhibition | T. cruzi beta-gal in NIH3T3, luminescence, 90 h | inhibition, % (test concentration not listed) | actives 1.4% (n = 300,000) | AID 1885;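 active = mean inhibition across valid replicates above about 55%, limit read from the data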;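 note: signal also drops with host cell toxicity which is not excluded here; 0% = plate median of DMSO wells and 100% = zero luminescence signal; higher percent means less beta-gal luminescence so fewer parasites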
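assay system = mouse NIH/3T3 fibroblasts infected with β-gal-expressing T. cruzi Tulahuen C4 | input = 5,000 NIH/3T3 host cells per well | buffer or medium = DMEM plus 2% FBS | timing = 3 h host attachment, then at least 90 h co-culture | measured by = GalScreen luminescence, 60 min | evaluation = luminescence reflecting intracellular parasite burden, expressed as percent inhibition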
XBP1 UPR activ: activators of adaptive arm of unfolded protein response (XBP1); activation, % at 20 µM; AID 463104; actives 0.33% (n = 330,000); CHO-XBP1 luciferase reporter, IRE1-XBP1 UPR activation, luminescence; percent of tunicamycin response, DMSO as zero;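 active = versus positive control, 20 µM dose yields 30% or more activation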;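 note: 100% = tunicamycin at 10 µg/mL and 0% = DMSO only wells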
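Material: CHO-XBP1 cells stably carrying IRE1-XBP1-driven luciferase reporter | Medium: F12 with 10% serum | Compound dosing: 20 µM single concentration, DMSO 1% | Incubation: Overnight seeding at 37 °C, 6 h compound treatment at 37 °C | Detection: Steady-Glo luminescence read | Read-out basis: % activation of reporter signal versus tunicamycin and DMSO controls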
Dynein cargo inh: dynein cargo transport inhibition; 3617.4 mouse cells, GR-EGFP nuclear translocation imaging; test concentration mostly 20 µM; stimulated with dexamethasone, 1 µM; active compounds read low; z-score, hits read low; actives 0.47% (n = 220,000);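 active = plate z-score of nuclear minus cytoplasmic receptor signal below a set negative limit, without overly bright fluorescence or cell loss, cut at about -3.5 in these data, passing the limit was not always enough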;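 note: z-score of nuclear minus cytoplasmic ring GR-EGFP intensity difference per well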
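Also added – dexamethasone, 1.0 µM final · Buffer or medium – tet-free, stripped-serum medium · Schedule – induction 48 h, compound 1 h, agonist 30 min · Detection – formaldehyde fixation, Hoechst nuclear stain, 10x automated fluorescence imaging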
Lmaj promast: Leishmania major promastigote growth inhibition; Leishmania major promastigotes, resazurin fluorescence viability; inhibition, % at 10 µM; actives 9% (n = 200,000); AID 1063; in the data active = inhibition above about 50%;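 note: promastigotes grown with compound for 44 hours at 28 °C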
UPR CHOP act: activators of apoptotic arm of unfolded protein response (CHOP); AID 449763; actives 0.34% (n = 330,000); CHO-CHOP luciferase reporter, UPR activation, luminescence; percent of tunicamycin response over DMSO baseline; activation, % at 10 µM;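 active = at 10 µM dose, activation of 40% or more, normalized to positive control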;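 note: 100% = tunicamycin at 10 µg/mL and 0% = DMSO alone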
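System: CHO CHOP reporter cells. Amount: 500 cells per well. Buffer or medium: F12 medium, 10% FBS. Compound dosing: one dose, 10 µM in 0.5% DMSO. Incubation: 6 h compound exposure at 37 °C after overnight seeding. Technique: Steady-Glo luciferase luminescence. Benchmarks: tunicamycin and DMSO controls.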
CHOP inhibitor: blocks CHOP induction under ER stress; inhibition, % at 10 µM; CHO-K1 CHOP-promoter luciferase, tunicamycin-induced, 15-18 h; actives 3.8% (n = 220,000);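 active = compounds that reduced the stress-induced luciferase reporter signal by more than about 70% of percent inhibition, limit read from the data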;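 note: 0% = tunicamycin plus vehicle and 100% = wells without tunicamycin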
* = called active by the depositor; · = not tested or not shown. Shown is part of a subset that was picked to be rich in hits.

SMILES	T cruzi repl	XBP1 UPR activ	Dynein cargo inh	Lmaj promast	UPR CHOP act	CHOP inhibitor
Cc1cc(/C=C2\SC(=O)N(CC(=O)Nc3ccccc3F)C2=O)c(C)n1C	-0.7	-1.0	-0.521	-5.7	4.8	84.9*
CCN(C(=O)C1CCCN1S(=O)(=O)c1ccc2c(c1)n(C)c(=O)c(=O)n2C)c1ccccc1 (configuration not stated)	-12.8	-5.3	·	·	-0.4	·
CC1CCN(CCCNC(=O)c2cc3sccc3n2C)CC1	10.6	-1.8	1.33	91.8*	-0.6	5.3
Cn1c(=O)c(=O)n(C)c2cc(S(=O)(=O)N3CCN(c4ccc(F)cc4)CC3)ccc21	-2.7	-0.8	1.7	-4.4	1.8	11.6
O=C(O)COc1ccccc1/C=N/NC(=O)CSc1nc2ccccc2n1Cc1ccc(Cl)cc1	-5.7	-1.3	0.232	·	0.1	7.4
Cc1ccc(NC(=O)C(Cc2ccccc2)N2C(=O)C3C4CCC(C4)C3C2=O)cc1Cl (configuration not stated)	77.8*	0.9	-0.868	88.4*	-0.7	17.9
Cc1csc(NC(=O)CSc2nnc(-c3ccc(Cl)cc3)n2N)n1	7.2	-3.4	-0.308	-4.5	0.7	26.6
C/C(Cl)=C/Cc1c(C)[nH]c2ccc(C)cc2c1=O	70.6*	1.0	1.49	11.0	3.2	13.8
Cc1ccc2nc(N3CCN(Cc4nnnn4Cc4ccccc4)CC3)c(C#N)cc2c1	0.8	-3.3	-0.381	-5.3	0.3	91.6*
Cc1ccc(S(=O)(=O)Nc2ccc(C(OC(=O)c3ccccc3[N+](=O)[O-])(C(F)(F)F)C(F)(F)F)cc2)cc1	19.1	-1.1	-0.792	99.7*	4.0	75.9*
O=c1[nH]c(=O)n(Cc2ccccc2)c2c1C(C(F)(F)F)(C(F)(F)F)N=C(c1ccco1)N2	13.6	3.9	0.152	11.4	-0.8	15.9
CC(=O)O[C@H]1CC[C@H]2[C@@H]3CCc4cc(O)ccc4[C@H]3CC[C@]12C	-4.9	-5.4	-0.315	-5.3	-2.7	75.9*
COc1ccc(-c2cc(C(F)(F)F)nc(NCc3ccco3)n2)cc1OC	11.9	4.2	-0.069	4.2	0.7	75.1*
CC(OC(=O)C1CCN(c2ccc(C(F)(F)F)cn2)CC1)C(=O)Nc1cccc([N+](=O)[O-])c1 (configuration not stated)	·	-1.9	·	·	0.9	·
O=C1C(C2=NC(C(=O)O)C3C(=O)N(c4ccccc4)C(=O)C23)=C(O)c2ccccc21 (configuration not stated)	-2.4	0.4	0.749	21.7	-1.4	-3.6
COc1ccc(C(NC(C)=O)c2cc(Cl)c3cccnc3c2O)cc1OC (configuration not stated)	57.5*	-2.0	-1.34	22.5	-0.4	41.1
Cc1cc(-c2nnc3n2N=C(c2ccc(-c4ccccc4)cc2)CS3)n[nH]1	45.9	8.9	-0.251	65.9*	7.3	-17.9
O=C(CN1C(=O)/C(=C2\SC(=S)N(C3CCS(=O)(=O)C3)C2=O)c2ccccc21)Nc1ccccc1 (configuration not stated)	·	-1.8	-0.264	91.3*	4.0	20.0
Cc1cccc2sc(N(CCCN(C)C)C(=O)CCc3ccccc3)nc12	62.4*	2.5	2.57	24.3	3.8	8.5
COc1ccc(OC)c(/C=N/NC(=O)CNC(=O)c2ccc(S(=O)(=O)N3CCOCC3)cc2)c1	-0.2	-1.6	0.286	64.9*	-2.0	-3.8
CCOC(=O)[C@H]1[C@H]2COc3ccc(OC)cc3[C@@H]2N2C(=O)CN(Cc3ccccc3)C(=O)[C@@]12C	·	0.5	·	·	0.5	·
Cc1cc2nnc(SCC(=O)NCC(c3ccccc3)N(C)C)n2c2ccccc12 (configuration not stated)	12.3	-3.3	·	·	-0.3	·
NNc1nc(Nc2ccc([N+](=O)[O-])cc2)nc(N2CCCCCC2)n1	49.4	-0.7	·	·	5.9	·
O=C1CC(c2ccco2)Cc2nc(N3CCN(Cc4ccc5c(c4)OCO5)CC3)ncc21 (configuration not stated)	·	-2.8	-0.703	74.7*	0.3	27.1
